Results taken from ChEMBL document CHEMBL4152363, “Andrographolide derivative as STAT3 inhibitor that protects acute liver damage in mice” (Bioorg Med Chem, 2018).
Calls of active or inactive are those of the source. The rule behind the calls is not given here.

Tests used:
[1] = target: T1, Signal transducer and activator of transcription 3 (Homo sapiens, UniProt P40763); experiment: Inhibition of […] activation in human HeLa cells incubated […] for 16 hrs followed by compound addition measured after 4 hrs by luciferase reporter gene assay; type: cell-based
T1 sequence (P40763 whole entry): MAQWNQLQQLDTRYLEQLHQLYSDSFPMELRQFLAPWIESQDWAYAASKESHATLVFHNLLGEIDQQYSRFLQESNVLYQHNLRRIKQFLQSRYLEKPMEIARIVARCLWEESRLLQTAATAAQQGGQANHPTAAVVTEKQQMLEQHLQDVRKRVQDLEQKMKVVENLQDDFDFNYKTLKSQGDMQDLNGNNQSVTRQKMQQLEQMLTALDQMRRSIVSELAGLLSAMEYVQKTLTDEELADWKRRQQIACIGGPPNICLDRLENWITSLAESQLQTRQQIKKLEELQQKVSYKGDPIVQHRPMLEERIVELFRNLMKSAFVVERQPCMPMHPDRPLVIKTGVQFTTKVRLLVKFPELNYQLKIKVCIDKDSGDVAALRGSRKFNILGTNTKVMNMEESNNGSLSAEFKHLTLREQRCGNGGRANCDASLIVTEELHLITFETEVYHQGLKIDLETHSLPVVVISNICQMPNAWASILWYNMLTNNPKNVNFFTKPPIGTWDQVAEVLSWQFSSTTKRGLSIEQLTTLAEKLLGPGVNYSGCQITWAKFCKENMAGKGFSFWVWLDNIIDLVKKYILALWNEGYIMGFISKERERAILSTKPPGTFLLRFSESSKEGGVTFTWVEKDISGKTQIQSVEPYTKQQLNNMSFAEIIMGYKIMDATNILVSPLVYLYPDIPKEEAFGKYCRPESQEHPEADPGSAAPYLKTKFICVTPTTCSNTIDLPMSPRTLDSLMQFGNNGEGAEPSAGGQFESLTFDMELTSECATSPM
How it was run: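 NF-κB pathway in AD-293 or HeLa cells stimulated with 50 ng/mL TNF-α; compound treatment 4 h; luciferase activity read from cell extracts; EC50 derived.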

[2] = target: T1, Signal transducer and activator of transcription 3; experiment: Inhibition of IL-6 stimulated STAT3 activation in human AD293 cells incubated with IL-6 for 16 hrs followed by compound addition measured after 6 hrs by luciferase reporter gene assay; type: cell-based
How it was run: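 AD-293 cells stimulated with 2.5 μg/mL IL-6; compound treatment 6 h; luciferase activity read from cell extracts; EC50 derived.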

HeLa = experiment: Cytotoxicity against human HeLa cells; type: cell-based
How it was run: (§1)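 AD-293 or HeLa cells grown in high-glucose DMEM with 10% FBS and 1% penicillin-streptomycin; compound exposure 24 h; cytotoxicity reported as CC10.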

[3] = target: T1, Signal transducer and activator of transcription 3; experiment: Inhibition of […] activation in human AD293 cells incubated […] for 16 hrs followed by compound addition measured after 4 hrs by luciferase reporter gene assay; type: cell-based
[4] = (§2) Cytotoxicity against human AD293 cells; type: cell-based; conditions: AD293 cells; how it was run: as §1
[5] = target: T1, Signal transducer and activator of transcription 3; experiment: Inhibition of IFNgamma-stimulated STAT3 activation in human HeLa cells incubated with IFNgamma for 16 hrs followed by compound addition measured after 24 hrs by luciferase reporter gene assay; type: cell-based
How it was run: (§3)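 AD-293 or HeLa cells in DMEM/10% FBS stimulated with 20 pg/mL IFN-γ; compound treatment 24 h; luciferase activity measured in cell extracts; EC50 derived.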

[6] = target: T1, Signal transducer and activator of transcription 3; experiment: Inhibition of IFNgamma-stimulated STAT3 activation in human AD293 cells incubated with IFNgamma for 16 hrs followed by compound addition measured after 24 hrs by luciferase reporter gene assay; type: cell-based; how it was run: as §3
AD293 = experiment: as §2; type: cell-based; conditions: ad293; how it was run: as §1
[7] = target: T1, Signal transducer and activator of transcription 3; experiment: Inhibition of IFNgamma-stimulated STAT3 phosphorylation at Tyr705 residues in human AD293 cell lysates incubated with IFNgamma followed by compound addition at 10 uM by Western blot analysis
How it was run: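 AD-293 cells treated with 1 μg/mL IFN-γ alone or with compounds at 10 μM; phospho- and total STAT1 and STAT3 assessed by western blot; representative of at least three independent experiments.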

Structure (SMILES) | EC50 [1] | EC50 [2] | CC10 (HeLa) | EC50 [3] | CC50 [4] | EC50 [5] | EC50 [6] | CC10 (AD293) | inhibition [7]
C=C1CC[C@@H]2[C@](C)(CO[Si](C)(C)C(C)(C)C)[C@H](O)CC[C@@]2(C)[C@@H]1C/C=C1/C(=O)OC[C@@H]1OC(C)=O | 9.96 µM | 3.22 µM | > 10 µM | 7.28 µM | 6.83 µM | 9.43 µM | 8.15 µM |  | 
C=C1CC[C@H]2[C@@](C)(CCC(=O)[C@@]2(C)CO[Si](C)(C)C(C)(C)C)[C@@H]1C/C=C1/C(=O)OC[C@H]1OC(C)=O | 4.57 µM | 0.99 µM | > 10 µM | 7.52 µM | 7.35 µM | 4.43 µM | 1.97 µM |  | 
C=C1CC[C@@H]2[C@](C)(COC(C)=O)[C@H](OC(C)=O)CC[C@@]2(C)[C@@H]1C/C=C1/C(=O)OC[C@@H]1O[Si](C)(C)C(C)(C)C | > 10 µM | > 10 µM | > 10 µM | > 10 µM |  | > 10 µM | > 10 µM | > 10 µM | 
C=C1CC[C@H]2[C@@](C)(CCC(=O)[C@@]2(C)CO)[C@@H]1C/C=C1/C(=O)OC[C@H]1OC(C)=O | > 10 µM | 6.1 µM | > 10 µM | > 10 µM |  | > 10 µM | 7.93 µM | > 10 µM | 
C=C1CC[C@@H]2[C@](C)(CO)[C@H](O)CC[C@@]2(C)[C@@H]1C/C=C1/C(=O)OC[C@@H]1O[Si](C)(C)C(C)(C)C | > 10 µM | > 10 µM | > 10 µM | > 10 µM |  | > 10 µM | > 10 µM | > 10 µM | 
CC(C)(C)[Si](C)(C)O[C@@H]1COC(=O)/C1=C/C[C@@H]1[C@]2(CC[C@@H]3[C@](C)(CO)[C@H](O)CC[C@]31C)CO2 | > 10 µM | 3.05 µM | > 10 µM | > 10 µM |  | > 10 µM | 3.45 µM | > 10 µM | 
C[C@@]12CCC(=O)[C@@](C)(CO)[C@H]1CC[C@]1(CO1)[C@H]2C/C=C1/C(=O)OC[C@H]1O | > 10 µM | > 10 µM | > 10 µM | > 10 µM |  | > 10 µM | > 10 µM | > 10 µM | 
C=C1CC[C@H]2[C@@](C)(CCC(=O)[C@@]2(C)COC(C)=O)[C@@H]1C/C=C1/C(=O)OC[C@@H]1O[Si](C)(C)C(C)(C)C | > 10 µM | > 10 µM | > 10 µM | > 10 µM |  | > 10 µM | > 10 µM | > 10 µM | 
C=C1CC[C@H]2[C@@](C)(CCC(=O)[C@@]2(C)CO[Si](C)(C)C(C)(C)C)[C@@H]1C/C=C1/C(=O)OC[C@H]1O | 8.81 µM | 6.45 µM | > 10 µM | 7.75 µM | 2.35 µM | 8.95 µM | 3.45 µM |  | 
CC(C)(C)[Si](C)(C)OC[C@]1(C)C(=O)CC[C@@]2(C)[C@H](C/C=C3/C(=O)OC[C@H]3O[Si](C)(C)C(C)(C)C)[C@]3(CC[C@@H]21)CO3 | > 10 µM | > 10 µM | > 10 µM | > 10 µM |  | > 10 µM | 4.4 µM | > 10 µM | 
CC(=O)OC[C@]1(C)C(=O)CC[C@@]2(C)[C@H](C/C=C3/C(=O)OC[C@@H]3O[Si](C)(C)C(C)(C)C)[C@@]3(CC[C@@H]21)CO3 | 7.05 µM | 2.56 µM | > 10 µM | > 10 µM |  | > 10 µM | 2.23 µM | > 10 µM | 
C=C1CC[C@H]2[C@@](C)(CCC(=O)[C@@]2(C)CO[Si](C)(C)C(C)(C)C)[C@@H]1C/C=C1/C(=O)OC[C@@H]1OC(C)=O | > 10 µM | 4.78 µM | > 10 µM | 7.98 µM | 8.23 µM | 9.33 µM | 4.75 µM |  | 
C=C1CC[C@H]2[C@@](C)(CCC(=O)[C@@]2(C)COC(C)=O)[C@@H]1C/C=C1/C(=O)OC[C@H]1O[Si](C)(C)C(C)(C)C | > 10 µM | > 10 µM | > 10 µM | > 10 µM |  | > 10 µM | > 10 µM | > 10 µM | 
C=C1CC[C@H]2[C@@](C)(CCC(=O)[C@@]2(C)CO[Si](C)(C)C(C)(C)C)[C@@H]1C/C=C1/C(=O)OC[C@@H]1O | > 10 µM | 4.34 µM | > 10 µM | > 10 µM |  | > 10 µM | 4.72 µM | > 10 µM | 
C=C1CC[C@@H]2[C@](C)(CO)[C@H](O)CC[C@@]2(C)[C@@H]1C/C=C1/C(=O)OC[C@H]1O [ANDROGRAPHOLIDE] | > 10 µM | > 10 µM | > 10 µM | > 10 µM |  | > 10 µM | > 10 µM | > 10 µM | 
CC(=O)O[C@@H]1COC(=O)/C1=C/C[C@@H]1[C@]2(CC[C@@H]3[C@](C)(CO)[C@H](O)CC[C@]31C)CO2 | 9.67 µM | 3.11 µM | > 10 µM | 9.49 µM | 10.9 µM | 9.45 µM | 5.11 µM |  | 
CC(=O)OC[C@]1(C)C(=O)CC[C@@]2(C)[C@H](C/C=C3/C(=O)OC[C@H]3O[Si](C)(C)C(C)(C)C)[C@]3(CC[C@@H]21)CO3 | > 10 µM | > 10 µM | > 10 µM | > 10 µM |  | 8.34 µM | 5.38 µM | > 10 µM | Active
CC(C)(C)[Si](C)(C)OC[C@]1(C)C(=O)CC[C@@]2(C)[C@H](C/C=C3/C(=O)OC[C@H]3O)[C@]3(CC[C@@H]21)CO3 | > 10 µM | > 10 µM | > 10 µM | > 10 µM | 8.31 µM | > 10 µM | > 10 µM |  | 
C=C1CC[C@H]2[C@@](C)(CCC(=O)[C@@]2(C)CO)[C@@H]1C/C=C1/C(=O)OC[C@H]1O[Si](C)(C)C(C)(C)C | > 10 µM | > 10 µM | > 10 µM | > 10 µM |  | > 10 µM | > 10 µM | > 10 µM | 
C=C1CC[C@H]2[C@@](C)(CCC(=O)[C@@]2(C)CO)[C@@H]1C/C=C1/C(=O)OC[C@@H]1OC(C)=O | > 10 µM | > 10 µM | > 10 µM | > 10 µM |  | > 10 µM | > 10 µM | > 10 µM | 
C=C1CC[C@@H]2[C@](C)(COC(C)=O)[C@H](OC(C)=O)CC[C@@]2(C)[C@@H]1C/C=C1/C(=O)OC[C@H]1O[Si](C)(C)C(C)(C)C | > 10 µM | > 10 µM | > 10 µM | > 10 µM |  | > 10 µM | 8.18 µM | > 10 µM | 
C=C1CC[C@@H]2[C@](C)(CO[Si](C)(C)C(C)(C)C)[C@H](O)CC[C@@]2(C)[C@@H]1C/C=C1/C(=O)OC[C@H]1OC(C)=O | 8.11 µM | 2.21 µM | > 10 µM | 6.92 µM | 7.33 µM | 4.33 µM | 1.18 µM |  | 
CC(=O)OC[C@]1(C)C(=O)CC[C@@]2(C)[C@H](C/C=C3/C(=O)OC[C@@H]3O[Si](C)(C)C(C)(C)C)[C@]3(CC[C@@H]21)CO3 | 9.91 µM | 2.65 µM | > 10 µM | > 10 µM |  | > 10 µM | 2.55 µM | > 10 µM | 
CC(=O)OC[C@]1(C)C(=O)CC[C@@]2(C)[C@H](C/C=C3/C(=O)OC[C@H]3O[Si](C)(C)C(C)(C)C)[C@@]3(CC[C@@H]21)CO3 | > 10 µM | 7.98 µM | > 10 µM | > 10 µM |  | > 10 µM | 5.81 µM | > 10 µM | 
C=C1CC[C@H]2[C@@](C)(CCC(=O)[C@@]2(C)CO)[C@@H]1C/C=C1/C(=O)OC[C@@H]1O[Si](C)(C)C(C)(C)C | > 10 µM | > 10 µM | > 10 µM | > 10 µM |  | > 10 µM | > 10 µM | > 10 µM | 
CC(=O)O[C@@H]1COC(=O)/C1=C/C[C@@H]1[C@@]2(CC[C@@H]3[C@](C)(CO)[C@H](O)CC[C@]31C)CO2 | 7.54 µM | 3.04 µM | > 10 µM | 8.51 µM |  | > 10 µM | 2.6 µM | > 10 µM | 
